Assay results as given in ChEMBL document CHEMBL4433203, “Design, synthesis, and evaluation of isoflavone analogs as multifunctional agents for the treatment of Alzheimer's disease” (Eur J Med Chem, 2019).
Activity calls are given as the source filed them. No cut-off for these calls is given here.

Experiments:
Mus musculus [1] = assay: Effect on latency time in ICR mouse model of scopolamine-induced cognitive deficit during training stage at 10 to 30 mg/kg, po treated for 1 hr followed by scopolamine challenge for 30 mins by step-down passive avoidance test; format: ADME, organism-based; details: in vivo
Outline: (§1)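 ICR mice, six weeks old, 18-22 g, either sex, n = 15/group. […] Step-down test used foot shock of 20 V, 0.5 mA, 2 s, with a training trial and a test 24 h later. Read-outs were latency to first step-down and number of shocks in 5 min. Mean ± SEM.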

Cholinesterase = Cholinesterase (Mus musculus, UniProt Q03311); assay: Inhibition of mouse plasma BuChE using S-butyrylacetylthiocholine iodide as substrate measured after 30 mins by Ellman's method relative to control; details: read-out: IC50
[2] = Cmax in ICR mouse brain at 30 mg/kg, po measured after 40 mins by LCMS/MS method; format: ADME, organism-based; set-up: dose 30 mg/kg, route oral
Outline: (§2)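 ICR mice got a single oral dose of 30 mg/kg. At 40 min they were sacrificed and plasma and brain collected. Compound in both was quantified by LC-MS/MS. Log BB is the log of the brain-to-blood concentration ratio. Methods state n = 5, table footnote n = 6. Mean ± SEM.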

Histamine H3 receptor = Histamine H3 receptor (Homo sapiens, UniProt Q9Y5N1); assay: Inhibition of human H3R expressed in methylhistamine-induced human H3-bla U2OS cells at 10 uM incubated for 30 mins by beta-lactamase complementation technology relative to control; format: cell-based
[3] = AUC (0 to infinity) in ICR mouse at 30 mg/kg, po measured upto 48 hrs by LCMS/MS method; format: ADME, organism-based; set-up: dose 30 mg/kg, time infinity, route oral; details: in vivo
[4] = Log BB, ratio of Cmax in brain to blood in ICR mouse at 30 mg/kg, po measured upto 48 hrs by LCMS/MS method; format: ADME, organism-based; details: read-out: logBB (converted)
[5] = Cytotoxicity in human SH-SY5Y cells assessed as reduction in cell viability after 72 hrs incubation by MTT assay; details: SH-SY5Y cells
BV-2 [6] = assay: Antiinflammatory activity in mouse BV2 cells assessed as reduction in LPS-induced TNF-alpha production at 10 uM pretreated for 1 hr followed by LPS challenge and measured after 24 hrs by ELISA assay; format: functional, cell-based
[7] = Plasma concentration in ICR mouse at 30 mg/kg, po measured after 40 mins by LCMS/MS method; format: ADME, organism-based; outline: as §2
[8] = Acute toxicity ICR mouse assessed as effect on drinking behavior at 0 to 1000 mg/kg, po measured up to 14 days; format: organism-based; details: in vivo, 336 h
Outline: (§3)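 Male ICR mice (22 days, 20–22 g), n = 5 per group, chow and water ad libitum, 12 h light/dark cycle. Single oral dose of 0, 100, 200, 500 or 1000 mg/kg in 0.5% CMC-Na. Observed continuously for the first 4 h, intermittently over the next 24 h, then occasionally to 14 days. Euthanized on day 14.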

[9] = Acute toxicity ICR mouse assessed as effect on body weight change at 0 to 1000 mg/kg, po measured up to 14 days; format: organism-based; details: in vivo, 336 h; outline: as §3
[10] = Tmax in ICR mouse at 30 mg/kg, po measured upto 48 hrs by LCMS/MS method; format: ADME, organism-based; details: in vivo
[11] = Half life in ICR mouse at 30 mg/kg, po measured upto 48 hrs by LCMS/MS method; format: ADME, organism-based; details: in vivo
AChE = assay: Selectivity index, ratio of CC50 for human SH-SY5Y cells to IC50 for inhibition of mouse brain AChE
[12] = Acute toxicity ICR mouse assessed as mortality at 0 to 1000 mg/kg, po measured up to 14 days; format: organism-based; details: in vivo, 336 h; outline: as §3
Mus musculus [13] = assay: Antialzheimer activity in ICR mouse model of scopolamine-induced cognitive deficit assessed as reduction scopolamine-induced error times at 10 to 30 mg/kg, po treated for 1 hr followed by scopolamine challenge for 30 mins by step-down passive avoidance test; format: functional, organism-based; outline: as §1
[14] = Acute toxicity ICR mouse assessed as induction of macroscopic abnormalities in heart at 0 to 1000 mg/kg, po measured after 14 days; format: organism-based; details: in vivo, 336 h; outline: as §3
H3R = assay: Selectivity index, ratio of CC50 for human SH-SY5Y cells to IC50 for inhibition of human H3R expressed in methylhistamine-induced human H3-bla U2OS cells; format: toxicity, cell-based; details: read-out: Ratio CC50/IC50
Outline: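 For IC50, H3-bla U2OS cells (human H3R–Gal4-VP16 plus β-arrestin/TEV, β-lactamase reporter) were seeded for 18 h. Compound was added for 30 min, then 400 nM methylhistamine (stock) for 5 h and FRET-B/G substrate for 2 h. Read 460/530 nm, triplicate per concentration, IC50 from log curves.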

[15] = Acute toxicity ICR mouse assessed as effect on eating behavior at 0 to 1000 mg/kg, po measured up to 14 days; format: organism-based; details: in vivo, 336 h; outline: as §3
[16] = Acute toxicity ICR mouse assessed as induction of macroscopic abnormalities in liver at 0 to 1000 mg/kg, po measured after 14 da; format: organism-based; details: in vivo; outline: as §3
[17] = Acute toxicity ICR mouse assessed as induction of macroscopic abnormalities in kidney at 0 to 1000 mg/kg, po measured after 14 da; format: organism-based; details: in vivo; outline: as §3
BV-2 [18] = assay: Antiinflammatory activity in mouse BV2 cells assessed as reduction in LPS-induced IL-6 production at 10 uM pretreated for 1 hr followed by LPS challenge and measured after 24 hrs by ELISA assay; format: functional, cell-based
[19] = molecular target: T1, Acetylcholinesterase (Mus musculus) (UniProt P21836); details: at 10 µM;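 note: enzyme taken from mouse brain, acetylthiocholine iodide as the substrate, read after 30 min with the Ellman method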
T1 sequence (whole entry): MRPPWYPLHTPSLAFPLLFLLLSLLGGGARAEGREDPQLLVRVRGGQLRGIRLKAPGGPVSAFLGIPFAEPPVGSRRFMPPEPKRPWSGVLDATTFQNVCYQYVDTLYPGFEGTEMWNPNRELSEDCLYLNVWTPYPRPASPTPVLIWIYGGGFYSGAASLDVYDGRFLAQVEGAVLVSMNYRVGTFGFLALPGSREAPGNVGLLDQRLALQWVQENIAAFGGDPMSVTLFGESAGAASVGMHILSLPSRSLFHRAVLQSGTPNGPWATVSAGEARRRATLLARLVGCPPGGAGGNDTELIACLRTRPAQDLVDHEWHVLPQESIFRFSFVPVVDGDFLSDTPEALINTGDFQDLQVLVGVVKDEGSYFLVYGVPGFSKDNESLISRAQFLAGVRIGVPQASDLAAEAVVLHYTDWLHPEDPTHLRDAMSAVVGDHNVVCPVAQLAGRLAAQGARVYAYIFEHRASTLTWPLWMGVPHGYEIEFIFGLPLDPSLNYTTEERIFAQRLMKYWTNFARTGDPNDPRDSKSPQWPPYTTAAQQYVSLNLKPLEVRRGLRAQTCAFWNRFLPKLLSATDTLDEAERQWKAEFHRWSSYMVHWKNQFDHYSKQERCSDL

Chain of Histamine H3 receptor (Q9Y5N1 whole entry): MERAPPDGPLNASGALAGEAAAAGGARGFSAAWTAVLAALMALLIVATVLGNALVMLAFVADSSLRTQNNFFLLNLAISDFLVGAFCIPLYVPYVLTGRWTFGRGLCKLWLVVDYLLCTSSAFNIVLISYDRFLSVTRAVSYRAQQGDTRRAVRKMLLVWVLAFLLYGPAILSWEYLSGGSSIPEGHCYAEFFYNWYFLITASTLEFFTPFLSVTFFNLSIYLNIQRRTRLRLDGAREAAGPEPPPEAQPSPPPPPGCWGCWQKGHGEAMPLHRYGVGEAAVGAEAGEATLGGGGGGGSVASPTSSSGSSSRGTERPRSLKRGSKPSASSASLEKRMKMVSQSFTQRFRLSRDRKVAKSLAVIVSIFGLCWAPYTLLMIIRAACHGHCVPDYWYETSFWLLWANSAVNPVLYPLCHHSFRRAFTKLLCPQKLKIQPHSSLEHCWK
Chain of Cholinesterase (Q03311 whole entry): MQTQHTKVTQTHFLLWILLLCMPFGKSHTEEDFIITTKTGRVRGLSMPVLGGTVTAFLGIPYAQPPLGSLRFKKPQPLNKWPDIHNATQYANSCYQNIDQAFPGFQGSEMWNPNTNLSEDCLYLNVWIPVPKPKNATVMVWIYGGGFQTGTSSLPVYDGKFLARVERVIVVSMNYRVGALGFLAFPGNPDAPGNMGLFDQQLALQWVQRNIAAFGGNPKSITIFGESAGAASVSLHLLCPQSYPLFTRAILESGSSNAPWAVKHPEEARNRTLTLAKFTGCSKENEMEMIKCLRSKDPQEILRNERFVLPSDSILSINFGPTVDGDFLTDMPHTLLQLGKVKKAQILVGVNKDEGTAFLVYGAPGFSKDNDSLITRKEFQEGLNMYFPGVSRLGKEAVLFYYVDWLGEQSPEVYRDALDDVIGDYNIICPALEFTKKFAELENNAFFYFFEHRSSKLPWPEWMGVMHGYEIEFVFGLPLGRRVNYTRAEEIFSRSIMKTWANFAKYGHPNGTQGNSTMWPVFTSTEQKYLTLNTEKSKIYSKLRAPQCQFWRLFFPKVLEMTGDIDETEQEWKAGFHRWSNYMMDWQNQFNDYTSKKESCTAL

CCN(C)CCCCOc1ccc2c(=O)c(-c3ccc(OCCN4CCCCC4)cc3)coc2c1
Activity (Mus musculus [1]): Non-Toxic | IC50 (Cholinesterase): 2890 nM | Cmax [2]: 762 ng/mL | inhibition (Histamine H3 receptor): 75.2% | AUC(0-inf) [3]: 352 ng·h/mL | Kp at 48 h [4]: 17.4 | CC50 at 72 h [5]: > 100000 nM | Activity (BV-2 [6]): Active | concentration at 40 min [7]: 47.2 ng/mL | Activity [8]: Non-Toxic | Activity [9]: Non-Toxic | Tmax [10]: 0.65 h | half-life [11]: 13.9 h | selectivity ratio (AChE): > 1230 | Activity [12]: Non-Toxic | Activity (Mus musculus [13]): Dose-dependent effect | Activity [14]: Non-Toxic | selectivity ratio (H3R): > 370 | Activity [15]: Non-Toxic | Activity [16]: Non-Toxic | Activity [17]: Non-Toxic | Activity (BV-2 [18]): Active | inhibition [19]: 92.8%
